Data as given in ChEMBL document CHEMBL4000211, “Discovery of novel polycyclic spiro-fused carbocyclicoxindole-based anticancer agents” (Eur J Med Chem, 2017).
Activity calls are given as the source filed them. The rule behind the calls is not given here.

Tests used:
A2780S [1] = assay: Antiproliferative activity against human A2780S cells at 30 uM after 48 hrs by MTT assay relative to control; assay type: functional
How it was run: (§1)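 Cells seeded at 3×10³/well and grown 24 h, then exposed 48 h to six final concentrations, twofold steps down from 30. MTT (5 mg/mL) was added for 2–4 h at 37 °C. Supernatant was removed, formazan dissolved in DMSO, and OD read at 570 nm. Results are given as IC50, or as percent inhibition where IC50 exceeds the top concentration. At least three runs.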

A2780S [2] = assay: Antiproliferative activity against human A2780S cells after 48 hrs by MTT assay; assay type: functional, cell-based; how it was run: as §1
A2780/Taxol = assay: Antiproliferative activity against human A2780T cells after 48 hrs by MTT assay; assay type: functional, cell-based; how it was run: as §1
HCT-116 [3] = assay: Antiproliferative activity against human HCT116 cells after 48 hrs by MTT assay; assay type: functional, cell-based; details: HCT-116, 48 h; how it was run: as §1
MCF7 = assay: Antiproliferative activity against human MCF7 cells after 48 hrs by MTT assay; assay type: functional, cell-based; details: MCF7, 48 h; how it was run: as §1
HCT-116 [4] = assay: Cell cycle arrest in human HCT116 cells assessed as accumulation at G1 phase at 7.5 uM after 24 hrs by propidium iodide staining-based flow cytometric method (reference value: 43.79%); assay type: functional
HCT-116 [5] = assay: Cell cycle arrest in human HCT116 cells assessed as accumulation at G2 phase at 10 uM after 24 hrs by propidium iodide staining-based flow cytometric method (reference value: 26.10%); assay type: functional
HCT-116 [6] = assay: Cell cycle arrest in human HCT116 cells assessed as accumulation at G1 phase at 7.5 uM after 48 hrs by propidium iodide staining-based flow cytometric method (reference value: 40.75%); assay type: functional
HCT-116 [7] = assay: Cell cycle arrest in human HCT116 cells assessed as accumulation at S phase at 7.5 uM after 48 hrs by propidium iodide staining-based flow cytometric method (reference value: 34.83%); assay type: functional
HCT-116 [8] = assay: Cell cycle arrest in human HCT116 cells assessed as accumulation at G1 phase at 10 uM after 48 hrs by propidium iodide staining-based flow cytometric method (reference value: 40.75%); assay type: functional
HCT-116 [9] = assay: Induction of apoptosis in human HCT116 cells assessed as cell shrinkage at 7.5 to 12.5 uM after 24 hrs by inverted microscopic method; assay type: functional, cell-based
How it was run: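 HCT116 at 1×10⁵/well grown 24 h, then treated 24 h (0, 7.5, 10, 12.5). Cells rinsed in PBS and fixed in 75% ethanol. Morphology was examined by inverted microscopy, then cells were stained with Hoechst 33342 for fluorescence microscopy of nuclei.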

HCT-116 [10] = assay: Induction of apoptosis in human HCT116 cells assessed as nuclear condensation at 7.5 to 12.5 uM after 24 hrs by Hoechst 33342 staining-based fluorescence microscopic method; assay type: functional, cell-based
How it was run: (§2)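 HCT116 cells (1×10⁵/well) cultured 24 h, then exposed to 0, 7.5, 10 or 12.5 μM (final) for 24 h. Rinsed in PBS, fixed in 75% ethanol and checked by inverted microscopy. Then stained with Hoechst 33342 (2 μg/mL in PBS) and scored for apoptotic nuclear morphology under fluorescence microscopy.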

HCT-116 [11] = assay: Induction of apoptosis in human HCT116 cells assessed as reduction in cell volume at 7.5 to 12.5 uM after 24 hrs by Hoechst 33342 staining-based fluorescence microscopic method; assay type: functional; how it was run: as §2
HCT-116 [12] = assay: Cell cycle arrest in human HCT116 cells assessed as accumulation at sub G1 phase at 10 uM after 24 hrs by propidium iodide staining-based flow cytometric method (reference value: 1.73%); assay type: functional
HCT-116 [13] = assay: Cell cycle arrest in human HCT116 cells assessed as accumulation at sub G1 phase at 12.5 uM after 24 hrs by propidium iodide staining-based flow cytometric method (reference value: 1.73%); assay type: functional
HCT-116 [14] = assay: Cell cycle arrest in human HCT116 cells assessed as accumulation at sub G1 phase at 10 uM after 48 hrs by propidium iodide staining-based flow cytometric method (reference value: 0.86%); assay type: functional
HCT-116 [15] = assay: Induction of apoptosis in human HCT116 cells assessed as early apoptotic cells at 7.5 uM after 24 hrs by annexin V-FITC/propidium iodide staining-based flow cytometric method (reference value: 1.9%); assay type: functional
HCT-116 [16] = assay: Induction of apoptosis in human HCT116 cells assessed as viable cells at 7.5 uM after 24 hrs by annexin V-FITC/propidium iodide staining-based flow cytometric method (reference value: 93.48%); assay type: functional; details: HCT-116, 24 h, read-out: Activity
How it was run: (§3)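 HCT116 cells seeded at 1×10⁶ cells/mL in 6-well plates for 24 h, then exposed to 0, 7.5, 10 or 12.5 μM for a further 24 h or 48 h. Cells washed twice in PBS, then stained with Annexin V-FITC plus PI (100 μg/mL stock) in binding buffer (10 mM HEPES, pH 7.4, 2.5 mM CaCl₂) for 30 min at room temperature in the dark. Early and late apoptotic fractions gated by flow cytometry.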

HCT-116 [17] = assay: Induction of apoptosis in human HCT116 cells assessed as early apoptotic cells at 10 uM after 24 hrs by annexin V-FITC/propidium iodide staining-based flow cytometric method (reference value: 1.9%); assay type: functional
HCT-116 [18] = assay: Induction of apoptosis in human HCT116 cells assessed as necrotic cells at 10 uM after 24 hrs by annexin V-FITC/propidium iodide staining-based flow cytometric method (reference value: 1.85%); assay type: functional
HCT-116 [19] = assay: Induction of apoptosis in human HCT116 cells assessed as viable cells at 10 uM after 24 hrs by annexin V-FITC/propidium iodide staining-based flow cytometric method (reference value: 93.48%); assay type: functional; details: HCT-116, 24 h, read-out: Activity; how it was run: as §3
HCT-116 [20] = assay: Induction of apoptosis in human HCT116 cells assessed as late apoptotic cells at 12.5 uM after 24 hrs by annexin V-FITC/propidium iodide staining-based flow cytometric method (reference value: 2.77%); assay type: functional
HCT-116 [21] = assay: Induction of apoptosis in human HCT116 cells assessed as necrotic cells at 12.5 uM after 24 hrs by annexin V-FITC/propidium iodide staining-based flow cytometric method (reference value: 1.85%); assay type: functional; how it was run: as §3
HCT-116 [22] = assay: Induction of apoptosis in human HCT116 cells assessed as necrotic cells at 7.5 uM after 48 hrs by annexin V-FITC/propidium iodide staining-based flow cytometric method (reference value: 2.29%); assay type: functional; how it was run: as §3
HCT-116 [23] = assay: Induction of apoptosis in human HCT116 cells assessed as early apoptotic cells at 10 uM after 48 hrs by annexin V-FITC/propidium iodide staining-based flow cytometric method (reference value: 1.6%); assay type: functional
HCT-116 [24] = assay: Induction of apoptosis in human HCT116 cells assessed as viable cells at 10 uM after 48 hrs by annexin V-FITC/propidium iodide staining-based flow cytometric method (reference value: 95.05%); assay type: functional; details: HCT-116, 48 h, read-out: Activity; how it was run: as §3
HCT-116 [25] = assay: Induction of apoptosis in human HCT116 cells assessed as increase in cleaved caspase-3 level after 24 hrs by Western blot method; assay type: functional, cell-based
How it was run: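 Treated HCT116 were lysed on ice in RIPA buffer with 1% protease inhibitor cocktail and spun 13000 g, 20 min, 4 °C. Protein was quantified by BCA. Equal protein was run on SDS-PAGE, blotted to PVDF, probed with primary and HRP secondary antibodies, and detected by enhanced chemiluminescence.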

A2780S [26] = assay: Antiproliferative activity against human A2780S cells at 3.75 uM after 48 hrs by MTT assay relative to control; assay type: functional; how it was run: as §1

IC50 (A2780S [2]): 7.91 µM
IC50 (A2780/Taxol): 23.4 µM
IC50 (HCT-116 [3]): 8.6 µM
IC50 (MCF7): 16.2 µM
Compound: C[C@@H]1Oc2ccc3ccccc3c2[C@@H]2[C@@H]1C=C(C=O)[C@@H](C)[C@]21C(=O)Nc2ccccc21
inhibition at 30 µM (A2780S [1]): 83.8 to 85.1%
Activity (HCT-116 [4]): 46.1%
Activity (HCT-116 [5]): 21.05%
Activity (HCT-116 [6]): 49.85%
Activity (HCT-116 [7]): 23.94%
Activity (HCT-116 [8]): 82.32%
Activity (HCT-116 [9]): Active
Activity (HCT-116 [10]): Active
Activity (HCT-116 [11]): Active
Activity (HCT-116 [12]): 15.92%
Activity (HCT-116 [13]): 37.03%
Activity (HCT-116 [14]): 32.93%
Activity (HCT-116 [15]): 3.78%
viability at 7.5 µM (HCT-116 [16]): 89.9%
Activity (HCT-116 [17]): 11.32%
Activity (HCT-116 [18]): 2.46%
viability at 10 µM (HCT-116 [19]): 76.1%
Activity (HCT-116 [20]): 17.98%
Activity (HCT-116 [21]): 2.21%
Activity (HCT-116 [22]): 2.02%
Activity (HCT-116 [23]): 27.48%
viability at 10 µM (HCT-116 [24]): 61.5%
Activity (HCT-116 [25]): Dose-dependent effect
inhibition at 3.75 µM (A2780S [26]): 17.7 to 24.1%
